Assay results pooled from the literature.
Each line is one published result; the experiments were not run side by side.
MDH2: Malate dehydrogenase, mitochondrial (MDH2, Sus scrofa, UniProt P00346)
SRC: Proto-oncogene tyrosine-protein kinase Src (SRC, Homo sapiens, UniProt P12931)
AKT1: RAC-alpha serine/threonine-protein kinase (AKT1, Homo sapiens, UniProt P31749)
Gpr84: G-protein coupled receptor 84 (Gpr84, Mus musculus, UniProt Q8CIM5)

SMILES | target | test | conditions | endpoint | result
O=S(=O)(Nc1ccc(-c2nc3cc(NS(=O)(=O)c4cccc5ccccc45)ccc3o2)cc1)c1cccc2ccccc12 | MDH2 | enzyme activity, inhibitor | – | IC50 | > 62.5 µM
CCCN1CCN(c2ccc(-c3cncc(Cl)c3N3CCC4(CCNC4=O)CC3)cc2)CC1 | Cyclin-dependent kinase 1 (CDK1, Homo sapiens, UniProt P06493) | cell-free assay | lysate | Kd | 18.9 µM
CC(=O)N[C@@H](CCCNC(=N)N)C(=O)NCC(=O)NCC(=O)N1CCC[C@H]1B(O)O | Dipeptidyl peptidase 4 (DPP4, Homo sapiens, UniProt P27487) | enzyme activity, inhibitor, fluorescence | – | Ki | 0.322 µM
CCCCCCCCCCCCCCCC(=O)OC[C@H](COP(=O)(O)OC1[C@H](O)[C@H](O)C(OP(=O)(O)O)[C@H](O)[C@H]1O)OC(=O)CCCCCCCCCCCCCCC (stereo partly drawn) | SRC | binding, fluorescence | – | Kd | 25.7 µM
CC(C)(C)n1nc(-c2ccc3nc(OC4CC4)ccc3c2)c(C(N)=O)c1N | AKT1 | cell-free assay | – | IC50 | > 10 µM
CNC(=O)c1cc2c(Oc3ccc(NC(=O)C4(C(=O)Nc5ccc(F)cc5)CC4)cc3)ccnc2cc1OC | Ephrin type-A receptor 2 (EPHA2, Homo sapiens, UniProt P29317) | enzyme activity, inhibitor, radiometric | – | IC50 | 0.054 µM
Cc1ncsc1-c1ccc(CNC(=O)[C@@H]2C[C@@H](O)CN2C(=O)[C@@H](NC(=O)CCCCCCCCCC(=O)N2CCN(CC[C@H](NC(=O)C3(N)CCN(c4ncnc5[nH]ccc45)CC3)c3ccc(Cl)cc3)CC2)C(C)(C)C)cc1 | AKT1 | binding, competition with immobilised ligand | – | Kd | 0.01 µM
CC(C)C[C@H](NC(=O)[C@H](CCCNC(=N)N)NC(=O)[C@H](C)N)C(=O)N[C@@H](Cc1ccc(O)cc1)C(=O)N[C@@H](Cc1ccc(O)cc1)C(=O)N[C@@H](Cc1ccccc1)C(=O)N[C@@H](Cc1c[nH]c2ccccc12)C(=O)N[C@@H](CC(=O)O)C(=O)N[C@H](C(=O)O)[C@@H](C)O | DNA dC->dU-editing enzyme APOBEC-3G (APOBEC3G, Homo sapiens, UniProt Q9HC16) | enzyme activity, inhibitor | – | Ki | ~7.8 µM
O=S(=O)(Nc1ccc(-c2nc3cc(NS(=O)(=O)c4ccccc4)ccc3o2)cc1)c1ccccc1 | MDH2 | enzyme activity, inhibitor | – | IC50 | > 62.5 µM
Cc1cc2nc3c(=O)[nH]c(=O)nc-3n(C[C@H](O)[C@H](O)[C@H](O)COP(=O)(O)OP(=O)(O)OC[C@H]3O[C@@H](n4cnc5c(N)ncnc54)[C@H](O)[C@@H]3O)c2cc1C | Ataxin-2 (Homo sapiens, UniProt Q99700) | binding | lysate | Kd | 0.022 µM
Cc1cnc(-c2ccc(-c3ccc(NC(=O)Nc4c(F)cc(F)cc4F)cc3F)c3c2C(=O)NC3)[nH]1 | SRC | binding, competition with immobilised ligand | – | Kd | 0.11 µM
CCCCCCCCCC(=O)O | Gpr84 | cAMP, agonist | – | EC50 | > 10 µM
COc1c(Br)cccc1C(=O)Nc1ccc(Sc2nc3ccccc3s2)c(Cl)c1 | MDH2 | enzyme activity, inhibitor | – | IC50 | > 62.5 µM
CCCCCCCCNc1cc(=O)[nH]c(=O)[nH]1 | Gpr84 | cAMP, agonist | – | EC50 | 0.066 µM
CC(O)CN1CCC(CC[S+]([O-])C(c2ccc(F)cc2)c2ccc(F)cc2)CC1 (stereo not drawn) | Transporter (Slc6a2, Rattus norvegicus, UniProt Q63380) | ligand displacement, radioligand | – | Ki | > 100 µM
